One block for each compound: values may come before it.
Key:
[1] = Growth inhibition effect against NSCL A-549 cells; format: functional, Homo sapiens
Procedure, shortened: (§1)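 SRB colorimetric growth assay. Cells seeded at 5 × 10^3 per well in RPMI, attached 18 h in drug-free medium, then sample added (dissolved in DMSO/H₂O 3:7) for 48-72 h. Fixed with cold 50% TCA, 60 min, 4 °C; stained with 0.4% SRB in 1% acetic acid, 10 min RT; bound dye solubilized in Tris, OD 490 nm. GI50 from 100 × [(T − T0)/(C − T0)] = 50.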

[2] = Growth inhibition effect against pancreas PANC-1 cells; format: functional, Homo sapiens; procedure, shortened: as §1
K562 = assay: Growth inhibition effect against leukemia […] cells; format: functional, Homo sapiens; procedure, shortened: as §1
[3] = Growth inhibition effect against colon LOVO-DOX cells; format: functional, Homo sapiens; procedure, shortened: as §1
[4] = Growth inhibition effect against ovarian tumor IGROV-ET cells; format: functional, Homo sapiens; procedure, shortened: as §1
[5] = Growth inhibition effect against ovarian tumor SK-BR-3 cells; format: functional, Homo sapiens; procedure, shortened: as §1
[6] = Growth inhibition effect against […] HT-29 cells; format: functional, Homo sapiens; procedure, shortened: as §1
[7] = Growth inhibition effect against melanoma MEL-28 cells; format: functional, Homo sapiens; procedure, shortened: as §1
[8] = Growth inhibition effect against prostate tumor DU-145 cells; format: functional, Homo sapiens; procedure, shortened: as §1
[9] = Growth inhibition effect against prostate tumor IGROV cells; format: functional, Homo sapiens; procedure, shortened: as §1
[10] = Growth inhibition effect against prostate tumor LN-caP cells; format: functional, Homo sapiens; procedure, shortened: as §1
[11] = Growth inhibition effect against prostate tumor SKOV-3 cells; format: functional, Homo sapiens, SK-OV-3; procedure, shortened: as §1
[12] = Growth inhibition effect against colon LOVO cells; format: functional, Homo sapiens; procedure, shortened: as §1

GI50 (K562; Homo sapiens, K562): 3.59 µM
Structure (SMILES): CC[C@H](C)[C@@H]1NC(=O)[C@H](C)NC(=O)[C@H](CC(C)C)N2C[C@@H](O)[C@@H](O)[C@H](NC(=O)[C@H](CC(N)=O)NC(=O)[C@H](Cc3ccccc3)NC(=O)[C@@H]3CCCN3C1=O)C2=O
GI50 ([1]; Homo sapiens, A549): 5.2 µM
GI50 ([2]; Homo sapiens, PANC-1): 5.1 µM
GI50 ([3]; Homo sapiens, LOVO-DOX): 8.84 µM
GI50 ([4]; Homo sapiens, IGROV-ET): 4.97 µM
GI50 ([5]; Homo sapiens, SK-BR-3): 3.86 µM
GI50 ([6]; Homo sapiens, HT-29): 9.31 µM
GI50 ([7]; Homo sapiens, SK-MEL-28): 6.69 µM
GI50 ([8]; Homo sapiens, DU-145): 10.6 µM
GI50 ([9]; Homo sapiens, IGROV): 3.33 µM
GI50 ([10]; Homo sapiens, LNCaP): 3.49 µM
GI50 ([11]; Homo sapiens, SK-OV-3): 4.99 µM
GI50 ([12]; Homo sapiens, LoVo): 8.83 µM

Structure (SMILES): CC[C@H](C)[C@@H]1NC(=O)[C@H](C)NC(=O)[C@H](CC(C)C)NC(=O)[C@H](CO)NC(=O)[C@H](CC(N)=O)NC(=O)[C@H](Cc2ccccc2)NC(=O)[C@@H]2CCCN2C1=O (stereo in doubt) [STYLOSTATIN 1]
GI50 ([1]; Homo sapiens, A549): 3.46 µM
GI50 ([2]; Homo sapiens, PANC-1): 5.03 µM
GI50 (K562; Homo sapiens, K562): 1.94 µM
GI50 ([3]; Homo sapiens, LOVO-DOX): 6.77 µM
GI50 ([4]; Homo sapiens, IGROV-ET): 3.3 µM
GI50 ([5]; Homo sapiens, SK-BR-3): 4.39 µM
GI50 ([6]; Homo sapiens, HT-29): 6.85 µM
GI50 ([7]; Homo sapiens, SK-MEL-28): 3.06 µM
GI50 [8]: 3.55 µM
GI50 ([9]; Homo sapiens, IGROV): 2.58 µM
GI50 ([10]; Homo sapiens, LNCaP): 2.6 µM
GI50 [11]: 304 µM
GI50 [12]: 4.55 µM

Structure (SMILES): CC[C@H](C)[C@@H]1NC(=O)[C@H](C)NC(=O)[C@H](CC(C)C)NC(=O)[C@H](CO)NC(=O)[C@H](CC(N)=O)NC(=O)[C@H](Cc2ccccc2)NC(=O)[C@@H]2CCCN2C1=O (stereo in doubt; 2) [STYLOSTATIN 1]
GI50 [1]: 4.28 µM
GI50 [2]: 4.97 µM
GI50 (K562): 3.42 µM
GI50 [3]: 8.52 µM
GI50 [4]: 4.29 µM
GI50 [5]: 4.16 µM
GI50 [6]: 7.13 µM
GI50 [7]: 4.64 µM
GI50 [8]: 8.44 µM
GI50 [9]: 3.35 µM
GI50 [10]: 2.44 µM
GI50 [11]: 3.77 µM
GI50 [12]: 11.5 µM

— ChEMBL document CHEMBL1145949, “Constrained derivatives of stylostatin 1. 1. Synthesis and biological evaluation as potential anticancer agents” (2003)
